A selection: hits, their analogues and other compounds. The true share with any hit is near 1.5%.
APJ ag = activates the human apelin receptor APJ. P35414. CHO-K1 APJ PathHunter beta-arrestin, luminescence; 0% DMSO wells, 100% apelin. activation, % at 20 µM. 330,000 compounds, 0.11% hits. AID 2520;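 active = activation more than six SD over the plate average, tested at 20 µM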
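Assay system: CHO-K1 APJ beta-arrestin complementation cell line / Compound: single test compound dose, 20 µM final, 1% DMSO / Times: overnight seeding, 90 min compound at 25 °C, 1 h detection / Technique: beta-gal luminescence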
APJ antag = blocks the human apelin receptor APJ | P35414 | CHO-K1 APJ beta-arrestin complementation, luminescence | inhibition, % at 20 µM | 330,000 compounds, 0.32% hits;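 active = inhibition above about 40% at 20 µM, limit read from the data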;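 also: cells challenged with 10 nM apelin-13 agonist together with compound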
CCR6 antagonist = CCR6 (human) receptor antagonism; P51684; CHO-K1 CCR6 PathHunter beta-arrestin, luminescence, CCL20-stimulated; inhibition, % at 20 µM; 340,000 compounds, 0.49% hits;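 active = compounds whose inhibition of the agonist-driven luminescence signal at 20 µM reaches about 50%, limit read from the data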;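 also: cells stimulated with CCL20 at 14 nM final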
Target sequence (P51684 whole entry, looked up): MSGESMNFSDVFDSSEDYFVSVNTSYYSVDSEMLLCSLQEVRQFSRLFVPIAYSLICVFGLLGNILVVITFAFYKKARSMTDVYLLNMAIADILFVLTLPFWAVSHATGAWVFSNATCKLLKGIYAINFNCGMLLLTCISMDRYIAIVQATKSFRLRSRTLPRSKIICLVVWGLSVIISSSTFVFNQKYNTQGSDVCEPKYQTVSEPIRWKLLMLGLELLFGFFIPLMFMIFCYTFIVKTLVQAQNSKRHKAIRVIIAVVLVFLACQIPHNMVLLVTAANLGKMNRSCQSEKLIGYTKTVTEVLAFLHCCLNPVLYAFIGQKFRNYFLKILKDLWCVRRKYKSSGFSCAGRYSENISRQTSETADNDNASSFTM
CXCR6 block = inhibitors of human CXCR6 receptor | 360,000 compounds, 0.36% hits | AID 602244 | inhibition, % at 20 µM | CHO-K1 PathHunter CXCR6 beta-arrestin, luminescence | O00574; in the data active = inhibition above about 34%, passing the limit was not always enough;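 also: antagonist mode with CXCL16 agonist at 10 nM final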
EBI2 antag = blocks human EBI2 receptor beta-arrestin signaling | 360,000 compounds, 0.81% hits | EBI2 beta-arrestin recruitment, luminescence, 7a,25-OHC stimulated | AID 651636 | inhibition, % at 5 µM | P32249; in the data active = inhibition above about 38%;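 also: enzyme fragment complementation signal reports receptor beta-arrestin coupling in cells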
APJ antag confirm = APJ receptor antagonism confirmation. shares compounds with APJ antag. APJ beta-arrestin recruitment, luminescence, antagonist mode. inhibition, % at 20 µM. 950 compounds, 66% hits; in the data active = inhibition above about 50%
Hits are given with their value; i = inactive; nt = not tested or not shown.

SMILES	APJ ag	APJ antag	CCR6 antagonist	CXCR6 block	EBI2 antag	APJ antag confirm
CN(C)CCNC(=O)c1cccc(-c2cnc3c(NC=O)cc(/C=C/c4ccccc4)cn23)c1	nt	nt	nt	i	i	nt
COc1cc(/C=C2/C(=O)N(c3ccc(C(=O)O)cc3)N=C2C)cc(OC)c1O	i	59	69	40	i	95
CC(=O)Nc1ccc(N(C(=O)CNC(=O)c2cccs2)C(C(=O)NC(C)(C)C)c2ccccc2)cc1 (stereo not given)	i	i	i	i	i	nt
CCN(CC)CCN(C(=O)c1ccc(C(=O)c2ccccc2)cc1)c1nc2ccc(OC)cc2s1	i	51	i	i	i	i
CCOc1cc(/C=C2\SC(=S)N(C(C(=O)O)c3ccccc3)C2=O)ccc1O (stereo not given)	i	49	50	48	i	92
O=C(c1ccco1)N(Cc1cccs1)C1CCS(=O)(=O)C1 (stereo not given)	i	47	i	i	i	i
COc1ccc(C(=O)NC2CCN(CC(=O)N3CCCCC3)CC2)cc1	i	i	i	i	i	nt
COc1ccc(OCC(=O)Nc2ccc(S(=O)(=O)N3CCOCC3)cc2)cc1	i	i	i	i	i	nt
Cc1nn(CCC(=O)NNC(=S)Nc2ccc([N+](=O)[O-])cc2)c(C)c1[N+](=O)[O-]	i	49	i	i	i	87
CC(C)CCN(C(=O)C1CCCC1)c1c(N)n(Cc2ccccc2)c(=O)[nH]c1=O	i	i	i	i	i	nt
COc1ccc(NC(=O)N(C)C[C@H]2Oc3ccc(NC(=O)Nc4ccc5c(c4)OCO5)cc3C(=O)N([C@H](C)CO)C[C@@H]2C)cc1	nt	nt	i	i	i	nt
C=CCN1[C@@H](Cc2ccccc2)COCCS1(=O)=O	nt	nt	i	i	i	nt
Cc1ccc(OCc2nc3ccccc3n2C(C(=O)NC(C)(C)C)c2ccncc2)cc1 (stereo not given)	nt	nt	nt	nt	i	nt
CCc1ccc(N2CC(C(=O)Nc3nnc(CC)s3)CC2=O)cc1 (stereo not given)	i	62	i	i	i	i
COc1cc(-c2cc(NC(C)=O)c3ncc(-c4ccc(C(C)=O)cc4)n3c2)cc(OC)c1OC	nt	nt	nt	i	i	nt
Cc1ccc(C(C#N)c2ccc3c(C(F)(F)F)cc(C(F)(F)F)nc3n2)cc1 (stereo not given)	i	49	54	i	i	80
COc1cc(C(=O)N/N=C(\c2ccccc2)c2ccccn2)cc(OC)c1OC	i	43	90	63	i	73
Cc1ccsc1C(=O)N1CCCC(C)(C(=O)O)C1 (stereo not given)	nt	nt	nt	i	i	nt
Cc1c(NC(=O)c2cc3ccccc3o2)cccc1-n1cnnn1	nt	nt	nt	i	i	nt
Oc1ccccc1N=Nc1nc(-c2ccccc2)c(-c2ccccc2)[nH]1	i	62	70	i	i	104
CCc1ccc(NC(=O)c2ccc(C3SCC(=O)N3CCc3ccccc3)cc2)cc1 (stereo not given)	i	62	i	i	i	i
O=C(NCc1ccccc1)c1ccccc1	nt	nt	i	i	i	nt
COc1ccc(C(=O)NC2CC3CCCC(C2)N3Cc2ccccc2)c(OC)c1 (stereo not given)	i	i	i	i	i	nt
Cc1ccc(SSc2cc(C)ccc2N)c(N)c1	i	45	i	i	i	127
O=C(Nc1ccccc1)c1ccc2nc(-c3ccco3)c(-c3ccco3)nc2c1	i	i	i	i	i	nt
SMILES	APJ ag	APJ antag	CCR6 antagonist	CXCR6 block	EBI2 antag	APJ antag confirm
Cc1ccc(NC(=O)[C@H](C)NC(=O)C2CCN(C(=O)[C@@H](N)CC(C)C)CC2)cc1	i	i	i	i	i	nt
CCCc1nnc(NC(=O)CCC(=O)N2CCN(Cc3ccc(Cl)cc3)CC2)s1	i	i	i	i	i	nt
O=[N+]([O-])c1cccc(Cl)c1NCCNc1ncc(C(F)(F)F)cc1Cl	i	43	i	i	i	i
CC(=O)c1cccc(Nc2nc(-c3cccc([N+](=O)[O-])c3)cs2)c1	i	52	i	i	i	i
CC(C)NC(=O)C1(C)CSCC(=O)N1Cc1ccco1 (stereo not given)	nt	nt	nt	nt	i	nt
CN(C)CC(=O)c1ccc(-c2ccccc2)cc1	i	46	i	i	i	73
CN(C)c1ccc(C(=O)c2ccc(O)cc2O)cc1	i	i	i	i	i	nt
CCCCN=c1sc(C(=O)OC)cc(=O)n1CCCC	i	i	i	i	i	nt
O=C(O)C(c1ccccc1)N1C(=O)/C(=C\c2ccc(O)c(O)c2)SC1=S (stereo not given)	i	45	53	42	i	87
CCCCCc1ccc(-c2cn(Cc3ccc(C(=O)c4ccccc4)cc3)nn2)cc1	i	i	i	i	i	nt
Cc1cccc(NC(=S)N/N=C2/CCCCc3ccccc32)c1	i	48	i	i	i	93
CC(C)OCCCn1c(=N)c(S(=O)(=O)c2ccccc2)cc2c(=O)n3ccccc3nc21	i	43	i	i	i	i
c1ccc(Nc2nc(NCC3CCCO3)c3ccccc3n2)cc1 (stereo not given)	i	i	i	i	i	nt
COc1cc(/C=C2\SC(=S)N(C(C(=O)O)c3ccccc3)C2=O)ccc1O (stereo not given)	i	50	i	42	i	91
O=C(CNC1CCCCCC1)c1cccs1	i	67	i	i	i	i
CCN(CC)C(=S)SSC(=S)N(CC)CC	i	71	60	51	i	108
Cn1c(O)c(N=Nc2nc(-c3ccccc3)cs2)c2ccccc21	i	50	61	i	i	62
CCN(CC)CC(=O)c1ccc(-c2ccccc2)cc1	i	94	72	i	i	114
C=CCN(CC=C)Cc1c(O)ccc2c1oc(=O)c1ccccc12	i	47	i	i	i	78
O=C(NC1CCCCCC1)c1c2c(nc3ccccc13)CCN(Cc1ccccc1)C2	i	i	i	i	i	nt
COc1cc(/C=C2/C(=O)NN(c3ccc(Cl)cc3)C2=O)cc(OC)c1O	i	41	i	i	i	i
Cc1ccc([C@H]2C[C@@H](n3cc(COC(=O)c4ccccc4)nn3)[C@H](O)CN2C(=O)C2CCCCC2)cc1	nt	nt	nt	i	i	nt
c1ccc(Cn2cnc3ccccc32)cc1	i	i	i	i	i	nt
O=[N+]([O-])c1cc(Cl)ccc1N1CCCC1	i	i	i	i	i	nt
CCCCCCCCN1C(=O)[C@H](CC(=O)NCCCC)C[C@@]2(C(=O)OC)CCCCC=C12	nt	nt	nt	i	i	nt
O=C(O)c1c[nH]c2c([N+](=O)[O-])cccc2c1=O	nt	nt	i	i	i	nt
CCOc1ccc(N=Nc2c(=O)[nH]n3c(=O)cc(C)[nH]c23)cc1	i	47	i	i	i	i
CC(NCCN(C)C)C1CCC2C3CCc4cc(O)ccc4C3CCC12C (stereo not given)	nt	nt	i	i	i	nt
